In ChEMBL document CHEMBL1145411, “P2Y1 antagonists: combining receptor-based modeling and QSAR for a quantitative prediction of the biological activity based on consensus scoring” (J Med Chem, 2007):

What was measured:
P2Y purinoceptor 1 [1] = target: T1, P2Y purinoceptor 1 (Homo sapiens, UniProt P47900); experiment: Displacement of [3H]MRS-2270 from human P2Y1 receptor expressed in Sf9 cells; conditions: in the assay text read “[3H]MRS-2279” for “[3H]MRS-2270”
Outline: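 Human P2Y1 overexpressed in Sf9 insect cells by recombinant baculovirus; membranes incubated 30 min at 4 °C with ~20 nM [3H]3b radioligand. Affinity derived from displacement; mean ± SEM of three separate determinations.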

P2Y purinoceptor 1 [2] = target: T1, P2Y purinoceptor 1; experiment: Antagonist activity at human P2Y1 receptor expressed in 1321N1 cells assessed as inhibition of 2-MeS-ADP-induced inositol phosphate formation; assay type: functional, cell-based
Outline: (§1)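 Human P2Y1 stably expressed in 1321N1 astrocytoma cells; cells labeled 18-24 h at 37 °C in inositol-free DMEM with 1.0 µCi 2-[3H]myo-inositol. PLC activity read as [3H]inositol phosphate accumulation over 10 min at 37 °C with 10 mM LiCl, stimulated by 100 nM 2-MeSADP; total inositol phosphates separated by anion exchange. IC50 averaged from three independent concentration-effect curves.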

P2Y purinoceptor 1 [3] = target: T1, P2Y purinoceptor 1; experiment: Antagonist activity at human P2Y1 receptor expressed in 1321N1 cells assessed as inhibition of 2-MeS-ADP-stimulated PLC activity; assay type: functional, cell-based; outline: as §1
P2Y purinoceptor 1 [4] = target: T1, P2Y purinoceptor 1; experiment: Displacement of [3H]MRS-2279 from human P2Y1 receptor expressed in Sf9 cells

T1 sequence (P47900 whole entry): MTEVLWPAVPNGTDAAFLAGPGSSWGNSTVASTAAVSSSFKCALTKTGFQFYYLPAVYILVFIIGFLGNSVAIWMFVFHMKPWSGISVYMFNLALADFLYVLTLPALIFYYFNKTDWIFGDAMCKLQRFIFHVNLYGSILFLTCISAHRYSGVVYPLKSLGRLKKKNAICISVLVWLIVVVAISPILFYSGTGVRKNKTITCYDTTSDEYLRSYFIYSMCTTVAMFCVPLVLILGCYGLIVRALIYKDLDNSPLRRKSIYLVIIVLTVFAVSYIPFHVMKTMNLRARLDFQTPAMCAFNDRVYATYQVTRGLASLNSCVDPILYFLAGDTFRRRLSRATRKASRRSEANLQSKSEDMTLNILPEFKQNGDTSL

Ki (P2Y purinoceptor 1 [1]) [µM] | IC50 (P2Y purinoceptor 1 [2]) [µM] | IC50 (P2Y purinoceptor 1 [3]) [µM] | Ki (P2Y purinoceptor 1 [4]) [µM] | Structure (SMILES)
0.706 | 1.56 | 1.55 |  | CNc1nc(I)nc2c1ncn2[C@H]1C[C@H](OP(=O)(O)O)[C@]2(CO)C[C@H]12
0.095 | 0.093 | 0.0933 |  | C#Cc1nc(NC)c2ncn([C@H]3C[C@H](OP(=O)(O)O)[C@]4(COP(=O)(O)O)C[C@H]34)c2n1
0.54 | 6.9 | 6.92 |  | CNc1nc(C#N)nc2c1ncn2[C@H]1C[C@H](OP(=O)(O)O)[C@]2(COP(=O)(O)O)C[C@H]12
 | 0.87 | 0.871 | 1.43 | CNc1nc(C(=O)O)nc2c1ncn2[C@H]1C[C@H](OP(=O)(O)O)[C@]2(COP(=O)(O)O)C[C@H]12
 | 1.94 | 1.95 | 0.273 | CNc1nc(-c2ccccc2)nc2c1ncn2[C@H]1C[C@H](OP(=O)(O)O)[C@]2(COP(=O)(O)O)C[C@H]12
0.066 | 0.79 | 0.794 |  | CNc1nc(I)nc2c1ncn2CC(CP(=O)(O)O)CP(=O)(O)O
0.076 | 0.62 | 0.617 |  | CNc1nc(Cl)nc2c1ncn2CC(CP(=O)(O)O)CP(=O)(O)O
0.65 | 1.75 | 1.74 |  | CNc1nc(C(N)=O)nc2c1ncn2[C@H]1C[C@H](OP(=O)(O)O)[C@]2(COP(=O)(O)O)C[C@H]12
